Compound activity from PubChem BioAssay.
Most compounds without a hit are left out; they make up all but 4.8% or so of the library.
ERb coact inh: ER-beta (human) coactivator binding inhibition | Q92731 | TR-FRET ER-beta LBD / SRC1-Cy5 peptide binding; receptor agonist-loaded with 1 µM estradiol | inhibition, % at 25.6 µM | 86,000 tested, 1.3% active | AID 633;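 active = compounds whose percent inhibition of the receptor-coactivator binding signal exceeds about 50% in the single-dose screen, limit read from the data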;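 also: 0% = receptor plus peptide wells without compound and 100% = peptide-only wells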
RORA act: activators of human nuclear receptor RORA; P35398; activation, % at 10 µM; CHO-K1 Gal4-RORA LBD luciferase reporter, luminescence; percent increase over mock-subtracted basal signal; AID 560; 65,000 tested, 1.5% active;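 active = activation above the mean of all tested compounds plus 3 SD, cut at about 49% in these data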;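 also: 0% = DMSO-treated RORA cells and 100% = added signal equal to DMSO minus mock-transfected cells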
Target sequence (P35398 whole entry, looked up, the tested form may be a part): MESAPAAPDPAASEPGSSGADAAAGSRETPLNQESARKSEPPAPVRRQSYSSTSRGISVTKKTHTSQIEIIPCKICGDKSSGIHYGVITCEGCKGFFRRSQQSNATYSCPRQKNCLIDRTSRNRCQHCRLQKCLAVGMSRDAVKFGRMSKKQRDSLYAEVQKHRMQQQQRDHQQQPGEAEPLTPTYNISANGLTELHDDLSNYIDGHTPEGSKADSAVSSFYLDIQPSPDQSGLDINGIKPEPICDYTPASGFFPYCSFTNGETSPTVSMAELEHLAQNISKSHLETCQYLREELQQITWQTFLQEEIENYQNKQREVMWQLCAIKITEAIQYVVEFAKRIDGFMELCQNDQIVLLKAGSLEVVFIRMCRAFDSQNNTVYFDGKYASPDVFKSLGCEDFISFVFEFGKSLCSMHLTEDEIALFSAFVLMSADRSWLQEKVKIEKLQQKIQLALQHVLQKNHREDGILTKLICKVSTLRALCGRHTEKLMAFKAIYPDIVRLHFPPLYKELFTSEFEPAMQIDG
SF-1 act: activators of human nuclear receptor SF-1. AID 522. CHO-K1 Gal4-SF-1 LBD luciferase reporter; % increase over DMSO SF-1-specific signal. Q13285. activation, % at 10 µM. 65,000 tested, 1.9% active;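 active = activation above the mean activation of all tested compounds plus 3 SD, cut at about 50% in these data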
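Material: CHO-K1 cells with Gal4–hSF-1 LBD chimera plus Gal4-driven luciferase / Input: 4,000 CHO-K1 cells per well / Incubation: compound exposure 20 h at 37 °C / Signal: luminescence read 15 min after SteadyLite luciferase reagent, after room-temperature equilibration / Read-out: percent activation versus DMSO / Benchmarks: DMSO negative control and −SF1 background wells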
ERa SRC1 pot: enhances coactivator binding to human estrogen receptor alpha. 86,000 tested, 1.3% active. coactivator binding (% of control), % at 25.6 µM. TR-FRET ERalpha-LBD/SRC-Cy5 coactivator binding, 2 h; 100 = basal binding, no effect; in the data active = activity above about 200%;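 also: binding measured in presence of low estradiol as agonist stimulus; 0% = peptide alone without receptor and 100% = receptor with peptide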
ERa coact inh: ER-alpha (human) coactivator binding inhibition; P03372; inhibition, % at 25.6 µM; TR-FRET ER-alpha LBD / SRC-1 peptide, estradiol-bound; 86,000 tested, 1.7% active; in the data active = inhibition above about 50%;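 also: 0% = receptor plus peptide control and 100% = peptide only without receptor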
Pyk2 oligo antag: blocks oligomerization of human Pyk2 in cells; Q14289; Q293 cells, Pyk2 FERM NanoBiT luminescence; active compounds read low; z-score (the deposit names both 25 µM and 10 µM); 99,000 tested, 0.83% active; AID 1347419;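 active = Z-score of -3 or lower, scaled per plate to the spread of control and sample wells; inactive = z-score above -3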;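 also: negative z-score means lost luminescence so less FERM oligomerization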
An asterisk follows results filed as active; . = not tested or not shown; [ ] = another dose, or the depositor's remark.

SMILES	ERb coact inh	RORA act	SF-1 act	ERa SRC1 pot	ERa coact inh	Pyk2 oligo antag
CCN(CC)c1ccc(N=Cc2c(O)n(CCC3=CCCCC3)c(=O)[nH]c2=O)cc1	3.8	-4.8	13.8	121.8	4.6	-1.75
CCOc1ccc2[nH]c(=O)c(CN(CCO)C3(c4nnnn4C4CCCCC4)CCCCC3)cc2c1	-1.4	4.6	-12.0	239.2*	11.7	0.8
COc1ccc(C2SCC(=O)Nc3c2c(=O)[nH]n3C2CCCCC2)cc1 (configuration not stated)	1.2	-9.8	-2.3	103.9	5.7	-0.48
C[N+]1(C)CCN(c2ccccc2)CC1	-2.8	-6.0	-8.9	115.4	-1.7	.
COc1cc(CN2CCN(C(=O)COc3ccccc3)CC2)cc(OC)c1OC	5.8	1.3	-5.1	104.1	-10.4	0.23
COc1ccc2[nH]c(C)c(CCN3CCC(=O)C(C)C3C)c2c1 (configuration not stated)	63.6*[fluorescence artefact?]	-4.5	-9.4	83.0	41.2	.
Cn1cccc1CN1CCN(C(=O)COc2ccccc2)CC1	93.1*[fluorescence artefact?]	7.0	-4.0	101.4	0.2	-1.12
CC1CCC(NCC(O)c2ccccc2)CC1 (configuration not stated)	-3.8	.	.	293.8*[fluorescence artefact?]	0.8	0.76
CCN(CC)P(=O)(NC(=O)C(Cl)(Cl)Cl)N(CC)CC.[Cl-].[Cl-].[Cl-].[Nd+3]	50.3*[fluorescence artefact?]	.	.	95.4	69.2*[fluorescence artefact?]	0.64
O=P1(NCc2ccco2)COc2ccccc2OC1	2.1	-1.5	2.2	211.0*[fluorescence artefact?]	-1.0	-0.75
O=C(Cn1cc(C(=O)c2ccccc2F)c2ccccc21)NCc1ccco1	-2.6	-7.1	21.8	81.0	3.8	-3.23*
CCOC(=O)C(NC(C)=O)C(OC(C)=O)c1cccc(N(CCCl)CCCl)c1 (configuration not stated)	1.7	.	.	109.0	2.2	-0.15
CN1CCN(c2ccc(N)cc2)CC1	90.6*[fluorescence artefact?]	.	.	13.5	84.0*[fluorescence artefact?]	0.14
CN1C(=O)C(=Cc2ccccc2Oc2ccc(Cl)c(F)c2)C(=O)N(C)C1=O	.	.	.	.	.	-4.45*
C[C@]12CCC(=O)C=C1CCC1C2CC[C@@]2(C)C1CC[C@@]2(O)CC#N (some centres not stated)	54.4*	-12.8	14.6	96.8	1.2	-0.58
Cn1ncnc2c(=O)n(C)c(=O)nc1-2	.	-97.5	-96.5	.	.	-3.27*
Clc1cccc(C2NCCc3[nH]cnc32)c1 (configuration not stated)	.	.	.	.	.	0.55
Cc1ccc(-n2c(O)c(C=NCc3cccnc3)c(=O)[nH]c2=O)cc1C	-3.5	9.8	8.1	119.5	-3.2	-1.52
CNCC(O)c1ccc(O)cc1 (configuration not stated)	0.6	-30.3	2.2	102.5	-0.5	.
CN1CCN(c2ccc(N)c(N3CCN(C)CC3)c2)CC1	18.7	-9.1	10.5	72.5	11.2	-0.06
c1ccc2cc3cc4ccccc4cc3cc2c1	8.0	.	.	109.4	-4.6	.
CCOC(=O)c1c(C)n(Cc2ccc3c(c2)OCO3)c2ccc(O)cc12	14.0	.	.	80.1	10.7	-3.28*
CN1CCc2c(c(N3CCCCC3)nc3n[nH]c(N)c23)C1	.	-5.1	-10.0	.	.	-0.87
CCCCCCN=C(C)c1c(O)n(CCCC)c(=O)[nH]c1=O	3.9	-12.7	-14.4	119.7	0.4	-1.53
COC(=O)c1c(C)n(Cc2ccc3c(c2)OCO3)c2ccc(O)cc12	37.6	29.2	31.4	48.0	18.9	-4*
CC(=NCC1CCCO1)c1c(O)n(C)c(=O)n(C)c1=O (configuration not stated)	-4.4	-11.0	-10.1	112.3	-13.7	0.1
CCC(=NCc1ccc2c(c1)OCO2)c1c(O)n(C2CCCCC2)c(=O)[nH]c1=O	4.0	-0.9	-36.3	93.8	2.8	-2.98
CN(C)c1ccc(N=Cc2c(O)n(CCC3=CCCCC3)c(=O)[nH]c2=O)cc1	5.5	-5.5	4.5	89.5	13.6	-3.42*
Cc1ccc(-n2c(O)c(C=Nc3ccccc3N)c(=O)[nH]c2=O)cc1C	0.7	55.4*	45.8	104.6	-6.2	-0.7
CC12CCC(=O)C=C1CCC1C2CCC2(C)C(O)CCC12 (configuration not stated)	5.6	-25.3	-1.6	121.5	-0.6	.
